ChEMBL document CHEMBL1122519, “Bispyridinamines: a new class of topical antimicrobial agents as inhibitors of dental plaque” (1984)

How the values were obtained:
Staphylococcus aureus = test: Minimum antimicrobial inhibitory concentration against Staphylococcus aureus; assay type: functional
Procedure, shortened: (§1)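 Serial twofold tube dilution in tryptose phosphate broth. Each compound was prepared as a 1000 μg/mL aqueous stock and diluted in double-strength broth, then 2×10^5 cells were added. Tubes were incubated aerobically at 37 °C for 24 h. The MIC was taken as the lowest concentration with no visible growth.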

Escherichia coli [1] = test: Antimicrobial minimum inhibitory concentration against Escherichia coli 100/B22; assay type: functional; procedure, shortened: as §1
Klebsiella pneumoniae = test: Minimum inhibitory concentration against Klebsiella pneumonia 39645; assay type: functional; procedure, shortened: as §1
Escherichia coli [2] = test: Antimicrobial minimum inhibitory concentration against Escherichia coli AB1932-1; assay type: functional; procedure, shortened: as §1
Pseudomonas aeruginosa = test: Minimum antimicrobial inhibitory concentration against Pseudomonas aeruginosa MGH-2; assay type: functional; procedure, shortened: as §1
Escherichia coli [3] = test: Minimum inhibitory concentration against Escherichia coli (Vogel); assay type: functional; procedure, shortened: as §1
Proteus mirabilis = test: Minimum antimicrobial inhibitory concentration against Proteus mirabilis MGH-1; assay type: functional; procedure, shortened: as §1
Streptococcus mutans = test: Minimum plaque inhibitory concentration using a standard test organism, Streptococcus mutans OMZ-61; assay type: functional, organism-based
Procedure, shortened: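 Ceramic hydroxylapatite plates were soaked twice for 1 min each in compound at […] (aqueous), air-dried and rinsed, then hung in sucrose beef-extract medium (pH 7.0) inoculated with late-log S. mutans OMZ-61. Incubation was anaerobic at 37 °C for 24 h, and treatment plus reinoculation were repeated for a second 24 h. Plaque was stained with 1% FD&C Red No. 3 and scored visually. The value is the lowest concentration giving no plaque while medium growth matched control.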

SMILES	MIC (Staphylococcus aureus)	MIC (Escherichia coli [1])	MIC (Klebsiella pneumoniae)	MIC (Escherichia coli [2])	MIC (Pseudomonas aeruginosa)	MIC (Escherichia coli [3])	MIC (Proteus mirabilis)	Concentration (Streptococcus mutans)
Br.Br.CCCCC(CC)CN=c1ccn(CCCCCn2ccc(=NCC(CC)CCCC)cc2)cc1 (configuration not stated)	0.5 mg/L	15.6 mg/L	> 125 mg/L	7.8 mg/L	125 mg/L	15.6 mg/L	> 125 mg/L	> 1%
Br.Br.CCCCC(CC)CN=c1ccn(CCCCCCCCCCCCn2ccc(=NCC(CC)CCCC)cc2)cc1 (configuration not stated)	0.5 mg/L	1 mg/L	2 mg/L	1 mg/L	3.9 mg/L	1 mg/L	3.9 mg/L	0.004%
Br.Br.CCCCC(CC)CN=c1ccn(CCCCCCCCCCn2ccc(=NCC(CC)CCCC)cc2)cc1 (configuration not stated)	0.2 mg/L	0.8 mg/L	3 mg/L	0.4 mg/L	48.4 mg/L	1.5 mg/L	12.1 mg/L	0.003%
CCCCCCCCN=c1ccn(CCCCCCn2ccc(=NCCCCCCCC)cc2)cc1.Cl.Cl	0.2 mg/L	0.5 mg/L	2 mg/L	0.5 mg/L	31.3 mg/L	1 mg/L	15.6 mg/L	0.004%
Br.Br.CCCCCCCN=c1ccn(CCCCn2ccc(=NCCCCCCC)cc2)cc1	1 mg/L	15.6 mg/L	> 125 mg/L	7.8 mg/L	> 250 mg/L	31.3 mg/L	> 250 mg/L	> 1%
Br.Br.CCCCC(CC)CN=c1ccn(CCCCCCCn2ccc(=NCC(CC)CCCC)cc2)cc1 (configuration not stated)	0.5 mg/L	3.9 mg/L	7.8 mg/L	3.9 mg/L	125 mg/L	3.9 mg/L	> 125 mg/L	> 1%
Br.Br.CCCCCCCCCCCCN=c1ccn(CCCCCCCCCn2ccc(=NCCCCCCCCCCCC)cc2)cc1	7.8 mg/L	62.5 mg/L	> 62.5 mg/L	> 62.5 mg/L	> 62.5 mg/L	62.5 mg/L	62.5 mg/L	0.1%
Br.Br.c1cn(CCCCCCCCCCn2ccc(=NC3CCCCC3)cc2)ccc1=NC1CCCCC1	0.2 mg/L	15.6 mg/L	> 125 mg/L	7.8 mg/L	> 125 mg/L	15.6 mg/L	> 125 mg/L	> 1%
Br.Br.CCCCCCCCCCCCN=c1ccn(CCCCCCCn2ccc(=NCCCCCCCCCCCC)cc2)cc1	3.9 mg/L	62.5 mg/L	> 62.5 mg/L	62.5 mg/L	62.5 mg/L	62.5 mg/L	62.5 mg/L	0.1%
Br.Br.CCCCC(CC)CN=c1ccn(CCCCCCCCCn2ccc(=NCC(CC)CCCC)cc2)cc1 (configuration not stated)	0.3 mg/L	1 mg/L	7.8 mg/L	1 mg/L	125 mg/L	1 mg/L	125 mg/L	0.004%
CS(=O)(=O)O.CS(=O)(=O)O.Clc1ccc(N=c2ccn(CCCCCCCCCCn3ccc(=Nc4ccc(Cl)cc4)cc3)cc2)cc1	0.4 mg/L	1.6 mg/L	3.1 mg/L	0.8 mg/L	62.5 mg/L	1.6 mg/L	> 125 mg/L	> 1%
CS(=O)(=O)O.CS(=O)(=O)O.Clc1ccc(N=c2ccn(CCCCn3ccc(=Nc4ccc(Cl)cc4)cc3)cc2)cc1	7.8 mg/L	15.6 mg/L	> 250 mg/L	7.8 mg/L	> 125 mg/L	15.6 mg/L	> 250 mg/L	> 1%
Br.Br.Clc1ccc(N=c2ccn(CCCCCCCn3ccc(=Nc4ccc(Cl)cc4)cc3)cc2)cc1	1 mg/L	3.9 mg/L	> 125 mg/L	125 mg/L	> 125 mg/L	3.9 mg/L	> 125 mg/L	> 1%
Br.Br.CCCCCCCCCCN=c1ccn(CCCCCCCn2ccc(=NCCCCCCCCCC)cc2)cc1	1 mg/L	3.9 mg/L	7.8 mg/L	3.9 mg/L	7.8 mg/L	3.9 mg/L	3.9 mg/L	0.01%
Br.Br.Clc1ccc(N=c2ccn(CCCCCCCCCn3ccc(=Nc4ccc(Cl)cc4)cc3)cc2)cc1	0.6 mg/L	2 mg/L	7.8 mg/L	1 mg/L	125 mg/L	1 mg/L	> 125 mg/L	> 1%
Br.Br.CCCCCCCCCCN=c1ccn(CCCCCCCCn2ccc(=NCCCCCCCCCC)cc2)cc1	1 mg/L	3.9 mg/L	3.9 mg/L	7.8 mg/L	7.8 mg/L	2 mg/L	7.8 mg/L	0.01%
CCCCCCCN=c1ccn(CCCCCCCCn2ccc(=NCCCCCCC)cc2)cc1.Cl.Cl	0.5 mg/L	2 mg/L	2 mg/L	1 mg/L	31.3 mg/L	2 mg/L	62.6 mg/L	0.1%
Br.Br.CCCCC(CC)CN=c1ccn(CCCCCCn2ccc(=NCC(CC)CCCC)cc2)cc1 (configuration not stated)	0.5 mg/L	3.9 mg/L	125 mg/L	2 mg/L	> 250 mg/L	7.8 mg/L	> 125 mg/L	> 1%
Br.Br.c1cn(CCCCCCCn2ccc(=NC3CCCCC3)cc2)ccc1=NC1CCCCC1	7.8 mg/L	> 125 mg/L	> 125 mg/L	125 mg/L	125 mg/L	> 125 mg/L	> 125 mg/L	> 1%
Br.Br.Fc1ccc(N=c2ccn(CCCCCCn3ccc(=Nc4ccc(F)cc4)cc3)cc2)cc1	15.6 mg/L	15.6 mg/L	> 125 mg/L	15.6 mg/L	> 62.5 mg/L	31.3 mg/L	> 125 mg/L	> 1%
Br.Br.CCCCCCCCCCN=c1ccn(CCCCCCCCCn2ccc(=NCCCCCCCCCC)cc2)cc1	1 mg/L	3.9 mg/L	15.6 mg/L	7.8 mg/L	7.8 mg/L	2 mg/L	7.8 mg/L	0.01%
Br.Br.CCCCCCN=c1ccn(CCCCCn2ccc(=NCCCCCC)cc2)cc1	2 mg/L	62.5 mg/L	> 125 mg/L	31.3 mg/L	> 125 mg/L	125 mg/L	> 250 mg/L	–
Br.Br.c1cn(CCCCCn2ccc(=NC3CCCCC3)cc2)ccc1=NC1CCCCC1	125 mg/L	> 500 mg/L	> 500 mg/L	> 500 mg/L	> 500 mg/L	> 500 mg/L	> 500 mg/L	> 1%
Br.Br.N=c1ccn(CCCCCCCCCn2ccc(=N)cc2)cc1	31.3 mg/L	–	500 mg/L	–	> 500 mg/L	250 mg/L	> 500 mg/L	> 1%
Br.Br.CCCCCCN=c1ccn(CCCCn2ccc(=NCCCCCC)cc2)cc1	7.8 mg/L	125 mg/L	> 125 mg/L	62.5 mg/L	> 250 mg/L	125 mg/L	> 125 mg/L	–
Br.Br.N=c1ccn(CCCCCCCCCCCCn2ccc(=N)cc2)cc1	2 mg/L	–	> 62.5 mg/L	–	> 62.5 mg/L	> 62.5 mg/L	> 125 mg/L	> 1%
